Experimental findings from ChEMBL document CHEMBL2203113, “Discovery of 2-(2-oxo-1-phenyl-5-pyridin-2-yl-1,2-dihydropyridin-3-yl)benzonitrile (perampanel): a novel, noncompetitive α-amino-3-hydroxy-5-methyl-4-isoxazolepropanoic acid (AMPA) receptor antagonist” (J Med Chem, 2012) are described below.

The nature of data set [1]: Antagonist activity at AMPA receptor in E18 rat cerebral cortical neurons assessed as inhibition of AMPA-induced intracellular Ca2+ response by fura-2 AM dye based fluorimetry. It counts as functional, cell-based.
Data set [2] has as its system Mus musculus. The experiment in a line: Anticonvulsant activity in po dosed ddY mouse AMPA-induced seizure model. It counts as functional. Particulars: read-out: MED. The essentials:
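Male 5-week-old ddY mice given compound orally as a 0.5% MC suspension 1 h before challenge. Clonic seizures induced by intracerebroventricular AMPA infusion at 2 nmol/5 μL/min; latency to clonic seizure recorded. MED taken as lowest dose giving statistically significant prolongation of latency.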

Data set [3] is described as follows: Half life in healthy human. Particulars: in vivo. Type of data set: ADME, organism-based.
Data set [4] in a line: Oral bioavailability in Sprague-Dawley rat at 1 mg/kg. As to conditions: in vivo. Type of data set: ADME, organism-based. The essentials:
(§1)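 Fasted male Sprague-Dawley rats, single 1 mg/kg dose iv or po, n = 3 per route. Blood drawn at set time points; plasma deproteinized with methanol/60% perchloric solution (500:1 v/v) and assayed by HPLC with fluorescence. Parameters from mean plasma concentrations of three animals by model-independent analysis; F = AUC(0-inf) oral/iv ratio.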

In data set [5] the test system is Mus musculus. As to the kind of experiment: Anticonvulsant activity in ddY mouse MES-induced seizure model 0.75 to 2.12 mg/kg, po after 1hr. Particulars: dose mg/kg 0.75-2.12. Type of data set: functional.
The nature of data set [6]: Volume of distribution at steady state in Sprague-Dawley rat at 1 mg/kg, iv. It counts as ADME, organism-based. The arrangement: dose 1 mg/kg, route intravenous. As to conditions: in vivo, read-out: Vdss. The essentials: as §1
Data set [7] in a line: Half life in Sprague-Dawley rat at 1 mg/kg, iv. Type of data set: ADME, organism-based. Set-up: dose 1 mg/kg, route intravenous. Particulars: in vivo. In a few lines:
as §1

Data set [8] in a line: Cmax in Sprague-Dawley rat at 1 mg/kg, po. Type of data set: ADME, organism-based. The arrangement: dose 1 mg/kg, route oral. As to conditions: in vivo. In a few lines: as §1
The nature of data set [9]: Ratio of drug level in brain to plasma in Sprague-Dawley rat at 10 mg/kg, po after 30 mins. As to conditions: brain and plasma, read-out: BPR. Type of data set: ADME, organism-based. The arrangement: dose 10 mg/kg, route oral. The essentials:
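Male Sprague–Dawley rats were dosed orally. Brain was homogenized in two volumes of water. Brain homogenate and plasma were deproteinized with methanol/60% perchloric solution (500:1 v/v) and quantified by HPLC with fluorescence detection. The ratio is brain over plasma concentration, each value the mean of two or three animals.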

In data set [10] the test system is Rattus norvegicus. The experiment in a line: AUC in Sprague-Dawley rat at 1 mg/kg, iv. Type of data set: ADME, organism-based, Plasma. The arrangement: dose 1 mg/kg, route intravenous. Particulars: in vivo. The essentials:
as §1

The nature of data set [11]: Tmax in Sprague-Dawley rat at 1 mg/kg, po. It counts as ADME, organism-based. The arrangement: dose 1 mg/kg, route oral. As to conditions: in vivo. The essentials: as §1
For a further data set, the system named is Nucleic Acid. As to the kind of experiment: Ratio of drug level in CSF to fraction unbound in plasma in ddY mouse at 0.5 mg/kg, ip after 20 mins. Type of data set: ADME, organism-based, Rattus norvegicus. Set-up: dose 0.5 mg/kg, route intraperitoneal. Particulars: in vivo. The essentials:
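Male ddY mice were dosed ip. CSF was taken by cisternal puncture and processed like plasma: deproteinized with methanol/60% perchloric solution (500:1 v/v), then analysed by HPLC with fluorescence detection. The ratio is CSF concentration over unbound plasma concentration. Each value is the mean of two or three animals.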

Data set [12] can be described thus: Ratio of drug level in brain to plasma in ddY mouse at 3 mg/kg, po after 60 mins. It counts as ADME, organism-based. The arrangement: dose 3 mg/kg, route oral. Particulars: brain and plasma, read-out: BPR. In a few lines: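 Male ddY mice dosed orally at 3 mg/kg; brain and plasma taken at 60 min. Brain homogenized in two volumes of water, then processed like plasma (methanol/perchloric deproteinization, HPLC with fluorescence). Ratio is the mean of two or three animals.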

In data set [13] the test system is Rattus norvegicus. As to the kind of experiment: AUC in Sprague-Dawley rat at 1 mg/kg, po. It counts as ADME, organism-based, Plasma. The arrangement: dose 1 mg/kg, route oral. Particulars: in vivo. The essentials:
as §1

For data set [14], the system named is Mus musculus. The experiment in a line: Anticonvulsant activity in ICR mouse pentylenetetrazole-induced seizure model at 0.75 to 3 mg/kg, po after 30 mins. It counts as functional. Particulars: 0.5 h, dose mg/kg 0.75-3.
Data set [15] can be described thus: Plasma clearance in Sprague-Dawley rat at 1 mg/kg, iv. Type of data set: ADME, organism-based. Set-up: dose 1 mg/kg, route intravenous. The essentials:
as §1

Data set [16] concerns Mus musculus. The experiment in a line: Anticonvulsant activity in DBA/2J mouse audinogenic seizure model at 0.3 to 3 mg/kg, po after 1 hr. As to conditions: dose mg/kg 0.3-3. It counts as functional.

pIC50: −log10 of the molar value.

In general, pIC50 refers to the IC50 on a negative log10 scale, so that one unit is a factor of ten. With `O=c1c(-c2ccsc2)cc(-c2ccccn2)cn1-c1cccnc1`, in data set [1], the pIC50 is 6.11.

Consider `O=c1c(-c2ccccc2Cl)cc(-c2ccccn2)cn1-c1cccnc1`, for which the pIC50 in data set [1] was 6.40. Also, the minimal effective dose in the data set on Mus musculus [2] is 25 mg/kg.

For the compound `N#Cc1sccc1-c1cc(-c2ccccn2)cn(-c2cccnc2)c1=O`, in data set [1], the negative logarithm of the IC50 (pIC50) was 6.74. In addition, the minimal effective dose in the data set on Mus musculus [2] was found to be 25 mg/kg.

On to `O=c1c(-c2ccccc2C(F)(F)F)cc(-c2ccccn2)cn1-c1cccnc1`, for which the pIC50 in data set [1] is 5.68.

Turning to `O=c1c(-c2cccnc2F)cc(-c2ccccn2)cn1-c1cccnc1`, the pIC50 in data set [1] was 5.84. The minimal effective dose with Mus musculus [2] was 10 mg/kg.

As to `N#Cc1ccccc1-c1cc(-c2cccnc2)cn(-c2ccccc2)c1=O`, the pIC50 in [1] was 5.40.

In the case of `N#Cc1ccccc1-c1cc(-c2ccncc2)cn(-c2ccccc2)c1=O`, the pIC50 in data set [1] was 5.26.

For `N#Cc1ccccc1-c1cc(-c2ccccc2)cn(-c2ccccc2)c1=O`, the pIC50 in data set [1] was 6.48. For the same compound, the minimal effective dose with Mus musculus [2] came out at 25 mg/kg.

In the case of `N#Cc1ccccc1-c1cc(-c2ccccc2F)cn(-c2ccccc2)c1=O`, the pIC50 in [1] was 6.70.

For `N#Cc1ccccc1-c1cc(-c2cccs2)cn(-c2ccccc2)c1=O`, the pIC50 in data set [1] is 7.00.

As for `N#Cc1ccccc1-c1cc(-c2ccccc2C#N)c(=O)n(-c2ccccc2)c1`, the pIC50 in data set [1] is 5.07.

With `COc1ccccc1-c1cc(-c2ccccc2C#N)c(=O)n(-c2ccccc2)c1`, the pIC50 in [1] was 6.13.

On to `N#Cc1ccccc1-c1cc(-c2ccsc2)cn(-c2ccccc2)c1=O`, for which, in data set [1], the pIC50 was 6.85.

For `COc1cccc(-n2cc(-c3ccccn3)cc(-c3ccccc3C#N)c2=O)c1`, the pIC50 in data set [1] is 6.60.

For `COc1ccccc1-n1cc(-c2ccccn2)cc(-c2ccccc2C#N)c1=O`, the pIC50 in data set [1] was 6.82.

As for `COc1ccc(-n2cc(-c3ccccn3)cc(-c3ccccc3C#N)c2=O)cc1`, in [1], the pIC50 was 6.36.

Consider `N#Cc1ccccc1-c1cc(-c2ccccn2)cn(-c2ccc(F)nc2)c1=O`, for which the pIC50 in [1] is 6.30.

In the case of `N#Cc1ccccc1-c1cc(-c2ccccn2)cn(-c2ccccc2C#N)c1=O`, the pIC50 in data set [1] was below 4.82.

As to `N#Cc1ccc(-n2cc(-c3ccccn3)cc(-c3ccccc3C#N)c2=O)cc1`, in data set [1], the pIC50 is 6.28.

For the compound `COc1ccc(-n2cc(-c3ccccn3)cc(-c3ccccc3C#N)c2=O)cn1`, the pIC50 in data set [1] was 6.21.

For the compound `O=C1COC(c2ccccc2)=NN1c1ccccc1`, the pIC50 in data set [1] is 5.04.

With `O=C1COC(c2ccccc2)=NN1Cc1ccccc1`, in [1], the pIC50 is 4.47.

With `O=C1COC(c2ccccc2)=NN1C1CCCCC1`, the negative logarithm of the IC50 (pIC50) in data set [1] is below 3.82.

For the compound `O=C1COC(C2CCCCC2)=NN1c1ccccc1`, in data set [1], the pIC50 was below 3.82.

On to `CCCC1=NN(c2ccccc2)C(=O)CO1`, for which the pIC50 in [1] is below 3.82.

Turning to `O=C1COC(Cc2ccccc2)=NN1c1ccccc1`, the pIC50 in [1] is below 3.82.

Consider `O=C1CCC(c2ccccc2)=NN1c1ccccc1`, for which, in [1], the pIC50 was 4.55.

For the compound `O=c1ccc(-c2ccccc2)cn1-c1ccccc1`, the negative logarithm of the IC50 (pIC50) in [1] was 4.16.

Consider `O=c1[nH]cc(-c2ccccc2)cc1-c1ccccc1`, for which, in data set [1], the pIC50 is 4.24.

On to `O=c1c(-c2ccccc2)cc(-c2ccccc2)cn1-c1ccccc1`, for which the pIC50 in [1] was 5.97.

On to `O=c1c(-c2ccccc2)cc(-c2ccccn2)cn1-c1ccccc1`, for which, in data set [1], the pIC50 is 6.49.

On to `O=c1c(-c2ccccc2)cc(-c2ccccn2)cn1-c1cccnc1`, for which the pIC50 in data set [1] is 6.36.

On to `N#Cc1cccc(-c2cc(-c3ccccn3)cn(-c3ccccc3)c2=O)c1`, for which the pIC50 in [1] was 5.14.

As to `N#Cc1ccc(-c2cc(-c3ccccn3)cn(-c3ccccc3)c2=O)cc1`, in data set [1], the pIC50 is 4.54.

As for `O=c1c(-c2ccccc2F)cc(-c2ccccn2)cn1-c1ccccc1`, the pIC50 in [1] is 6.70.

Regarding `O=c1c(-c2ccccc2Cl)cc(-c2ccccn2)cn1-c1ccccc1`, the pIC50 in [1] was 7.00.

Consider `Cc1ccccc1-c1cc(-c2ccccn2)cn(-c2ccccc2)c1=O`, for which the negative logarithm of the IC50 (pIC50) in data set [1] was 6.40.

On to `COc1ccccc1-c1cc(-c2ccccn2)cn(-c2ccccc2)c1=O`, for which, in data set [1], the negative logarithm of the IC50 (pIC50) was 5.85.

On to `O=c1c(-c2cccnc2F)cc(-c2ccccn2)cn1-c1ccccc1`, for which, in data set [1], the negative logarithm of the IC50 (pIC50) was 6.43. Moreover, the minimal effective dose in the data set on Mus musculus [2] was 5 mg/kg.

With `O=c1c(-c2cccnc2Cl)cc(-c2ccccn2)cn1-c1ccccc1`, the pIC50 in [1] is 6.17.

Take `N#Cc1ncccc1-c1cc(-c2ccccn2)cn(-c2ccccc2)c1=O`: the pIC50 in data set [1] is 6.70. In addition, the minimal effective dose with Mus musculus [2] worked out at 5 mg/kg.

Consider `N#Cc1ccccc1-c1cc(-c2ccccn2)cn(-c2cccnc2)c1=O`, for which, in data set [1], the pIC50 is 6.68. Moreover, the minimal effective dose with Mus musculus [2] was determined as 10 mg/kg.

By half-life is commonly meant how long it takes for the measured level to halve. Low readings indicate fast loss, high ones slow loss. Usually bioavailability stands for the share of a dose that reaches the circulation, judged against a reference dose that is usually intravenous. A low value points to poor availability. By ED50 is commonly meant the dose at which the effect has come halfway, by size or by number of responders. Higher therefore signals weaker potency. A word on the Cmax: it is the highest concentration seen after dosing. A word on the Tmax: it is the time at which the peak concentration occurs. The term clearance denotes the volume of plasma or blood freed of the substance per unit of time. Low readings indicate a low capacity for elimination, high ones a high capacity for elimination. As to `N#Cc1ccccc1-c1cc(-c2ccccn2)cn(-c2ccccc2)c1=O` [PERAMPANEL], the half-life in data set [3] is 70 h; in data set [7], 2.37 h. The compound also showed a bioavailability in [4] of 64.3%. Besides, the values for the ED50 in the data set on Mus musculus [5], in the data set on Mus musculus [14] and in the data set with Mus musculus [16] were 1.6 mg/kg, 0.94 mg/kg and 0.47 mg/kg, respectively. Moreover, in data set [1], the pIC50 is 7.22. The Vd in data set [6] came to 4.56 L/kg. In [8], this compound yielded a Cmax of 170 ng/mL. Also, the Kp at 0.5 h in [9] is 1.14. For the same compound, the AUC with Rattus norvegicus [10] turned out to be 0.56 µg/mL/h; with Rattus norvegicus [13], 0.36 µg/mL/h. The minimal effective dose with Mus musculus [2] came to 2 mg/kg. The Tmax in data set [11] was determined as 0.5 h. For the same compound, the Ratio in the data set with Nucleic Acid came to 1.14. The Kp at 1 h in [12] was determined as 1.06. In data set [15], this compound had a clearance of 30.3 mL/min/kg.
